{"source": "PubChem BioAssay AID1943", "about": "(The Scripps Research Institute Molecular Screening Center, 2009)", "note": "Screen size: about 1,600 compounds; about 500 (31%) were called active. These entries were drawn from the full list. A number with no mark means an inactive call.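 Rule for the calls: active = inhibition above the mean of all tested compounds plus 3 SD, cutoff set per campaign (cut at about 36% in these data); inactive = the rest.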", "data": [{"test_system": "Hepatitis C virus NS3 helicase", "assay": "blockers of HCV NS3 DNA unwinding – biochemical, Cy5 molecular beacon fluorescence, triplicate, confirmation (AID 1943)", "conditions": "at 10.9 µM, hits give high values", "how_it_was_run": "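Material: hepatitis C virus NS3 helicase fragment / Buffer or medium: MOPS pH 6.5 buffer with additives / Also added: Quenchable beacon DNA duplex and ATP / Schedule: 0 and 60 min reads at 25 °C / Technique: Cy5 fluorescence quenching by beacon hairpin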", "values": [{"smiles": "c1ccc(CSc2nnc(-c3ccco3)c(-c3ccco3)n2)cc1", "inhibition": "67% (active)"}, {"smiles": "CCOC(=O)C1=C(O)/C(=C/c2cc(C)n(-c3ccccc3)c2C)N=C1C", "inhibition": "-7.36%"}, {"smiles": "O=C(CCl)NNc1cccc(Cl)n1", "inhibition": "-2.17%"}, {"smiles": "CCSc1nsc(NC(=O)Nc2cccc(C(C)=O)c2)n1", "inhibition": "-4.64%"}, {"smiles": "Cc1ccc(C(=O)O)cc1-c1ccc(/C=C2\\SC(=O)N(CC(=O)Nc3ccc4c(c3)OCO4)C2=O)o1", "inhibition": "63.1% (active)"}, {"smiles": "Brc1ccccc1C1Nc2cccc3cccc(c23)N1", "inhibition": "-7.38%"}, {"smiles": "O=c1c2c(-c3ccccc3)ccnc2[nH]n1-c1ccccc1", "inhibition": "-13.5%"}, {"smiles": "COC(=O)COc1ccc2c(c1C)O/C(=C\\c1ccco1)C2=O", "inhibition": "-7.55%"}, {"smiles": "S=C(NCCc1ccccc1)N1CCCCC1", "inhibition": "-9.72%"}, {"smiles": "O=C(N/N=C/c1ccc([N+](=O)[O-])o1)c1cn(-c2ccccc2)nc1-c1ccc(F)cc1", "inhibition": "-4.3%"}, {"smiles": "COc1cc(C2CC(=O)N3CN(Cc4ccccc4)CSC3=C2C#N)ccc1OCc1ccccc1", "note": "(centres undefined)", "inhibition": "25%"}, {"smiles": "CS/C(=C\\C(=O)c1ccco1)Nc1ccccc1Cl", "inhibition": "-6.86%"}, {"smiles": "Clc1ccccc1CSc1nnc(-c2ccco2)c(-c2ccco2)n1", "inhibition": "72% (active)"}, {"smiles": "Cc1ccc(SC(CC(=O)c2ccc(C(C)(C)C)cc2)C(=O)O)cc1", "note": "(centres undefined)", "inhibition": "74.6% (active)"}, {"smiles": "COCCNC(=O)Nc1ccc2nc(-c3ccco3)c(-c3ccco3)nc2c1", "inhibition": "43.5% (active)"}, {"smiles": "CCN(CC)CCOc1ccc2c(c1)C(=NNC(=O)c1ccccn1)c1cc(OCCN(CC)CC)ccc1-2", "inhibition": "37.9% (active)"}, {"smiles": "Cc1nn2c(c1-c1ccccc1)N=C(c1ccco1)CC2c1ccccc1", "note": "(centres undefined)", "inhibition": "-12.4%"}, {"smiles": "Cc1cc(O)c(C(=O)/C=C/c2c(F)c(F)c(F)c(F)c2F)c(=O)o1", "inhibition": "69.6% (active)"}, {"smiles": "CC(C)c1ccc(C2C(C(=O)c3ccco3)=C(O)C(=O)N2CC2CCCO2)cc1", "note": "(centres undefined)", "inhibition": "-11.7%"}, {"smiles": "NS(=O)(=O)c1ccc(-c2ccc(/C=C3\\SC(=O)NC3=O)o2)cc1", "inhibition": "-18.5%"}, {"smiles": "CNS(=O)(=O)c1cccc(C(=O)NC2CCCc3ccccc32)c1", "note": "(centres undefined)", "inhibition": "-10.8%"}, {"smiles": "O=C(N/N=C/c1ccco1)c1csc2c1CCCC2", "inhibition": "-9.79%"}, {"smiles": "COc1cc(/C=C2/C(=O)NN(c3cccc(Cl)c3)C2=O)cc(Br)c1O", "inhibition": "57.7% (active)"}, {"smiles": "CC(=O)Oc1cccc(N2C(=O)CC(Nc3ccc(N4CCOCC4)cc3)C2=O)c1", "note": "(centres undefined)", "inhibition": "-24.2%"}, {"smiles": "CCOC(=O)c1c(-c2ccccc2)oc2cc(Br)c(O)c(C=O)c12", "inhibition": "36.3% (active)"}, {"smiles": "O=C1N/C(=C/c2cccn2-c2ccccc2)C(=O)N1c1cccc(Cl)c1", "inhibition": "6.32%"}, {"smiles": "O=c1[nH]c(/C=C\\c2cccc(C(F)(F)F)c2)nc(O)c1[N+](=O)[O-]", "inhibition": "-7.2%"}, {"smiles": "Cc1ccc(OCC(=O)c2cc(C)n(Cc3ccco3)c2C)c([N+](=O)[O-])n1", "inhibition": "-9.23%"}, {"smiles": "Cc1ccc(C2Nc3cccc4cccc(c34)N2)cc1", "inhibition": "-28.1%"}, {"smiles": "Cc1ccc(C2=N/C(=C\\c3ccc(OS(=O)(=O)c4ccc(C)cc4)cc3)C(=O)O2)cc1", "inhibition": "27.4%"}, {"smiles": "COc1ccc(/C=C(\\NC(=O)c2ccc(OCC(C)C)cc2)C(=O)OCc2ccco2)cc1", "inhibition": "11.2%"}, {"smiles": "Cc1[nH]n(C(N)=S)c(=O)c1N=Nc1ccc(Cl)cc1Cl", "inhibition": "10.9%"}, {"smiles": "Cc1ccc(S(=O)(=O)N/N=C\\c2cc3c(cc2[N+](=O)[O-])OCO3)cc1", "inhibition": "-12%"}, {"smiles": "Cc1cc(C)c2nc(-c3ccco3)cc(C(=O)O)c2c1", "inhibition": "79.1% (active)"}, {"smiles": "N#C/C=C(/c1ccc(F)cc1)N1CCOCC1", "inhibition": "-4.32%"}, {"smiles": "CN(C)c1ccc(N/C=C/C(=O)C(F)(F)F)cc1", "inhibition": "2.03%"}, {"smiles": "Cc1ccc(/C=C/C(=O)Nc2ccc([N+](=O)[O-])c(NC(=O)/C=C/c3ccc(C)o3)c2)o1", "inhibition": "62.1% (active)"}, {"smiles": "O=C(CCCN1C(=O)/C(=C\\c2ccco2)SC1=S)Nc1cccc2ccccc12", "inhibition": "73.3% (active)"}, {"smiles": "CCOc1ccc(C(C(=O)NCCOC)N(CCOC)C(=O)CCC(=O)Nc2ccccn2)cc1", "note": "(centres undefined)", "inhibition": "-12.9%"}, {"smiles": "CS(=O)(=O)c1ccc2c(c1)SC1=NC(=O)/C(=C/c3ccco3)C(=N)N12", "inhibition": "22.5%"}, {"smiles": "Cc1ccc(S(=O)(=O)NCCC(c2ccccc2)c2ccccc2)cc1C(=O)O", "inhibition": "55.2% (active)"}, {"smiles": "CC(C)c1ccc(Nc2nnc(SCC(=O)c3nnc(-c4ccccc4)o3)s2)cc1", "inhibition": "89.1% (active)"}, {"smiles": "COc1ccccc1N1CCN(C(=O)CCS(=O)(=O)c2ccc3c(c2)NC(=O)C(C)S3)CC1", "note": "(centres undefined)", "inhibition": "-19.2%"}, {"smiles": "Cc1ccc(C)c(-n2c(SCC(=O)O)nc3sc4c(c3c2=O)CCCC4)c1", "inhibition": "22.2%"}, {"smiles": "CCC1C/C(=C/c2cccs2)C(=O)/C(=C/c2cccs2)C1", "note": "(centres undefined)", "inhibition": "-12.8%"}, {"smiles": "O=C1C=CC(=O)N1c1ccc(N2CCCCC2)cc1", "inhibition": "-18.6%"}, {"smiles": "CC(Oc1ccccc1)C(=O)Nc1oc(-c2ccco2)c(-c2ccco2)c1C#N", "note": "(centres undefined)", "inhibition": "61.5% (active)"}, {"smiles": "Nc1ccc2nc3c(=O)[nH]c(=S)[nH]c3nc2c1", "inhibition": "2.58%"}, {"smiles": "COc1ccccc1C1/C(=C(/O)c2ccc(OC(C)C)cc2)C(=O)C(=O)N1c1cc(C)on1", "note": "(centres undefined)", "inhibition": "-6.81%"}, {"smiles": "CC(=O)Nc1ccc(Nc2c3ccccc3nc3ccccc23)cc1", "inhibition": "2.42%"}, {"smiles": "Cc1ccc(-c2nn(-c3ccccc3)cc2/C=C2\\SC(=S)N(CCCCCC(=O)O)C2=O)o1", "inhibition": "84.6% (active)"}, {"smiles": "COc1cccc(C(=O)CC(=O)C(=O)Nc2ccc([N+](=O)[O-])cc2C)c1", "inhibition": "16.8%"}, {"smiles": "Cc1occc1C(=O)N/N=C/c1ccc(-c2cccc([N+](=O)[O-])c2)o1", "inhibition": "-10.4%"}, {"smiles": "CSc1c(SCc2ccccc2)cnn(Cc2ccccc2)c1=O", "inhibition": "-8.85%"}, {"smiles": "Cc1ccccc1Nc1nnc(SCC(=O)c2cc3ccccc3o2)s1", "inhibition": "-10.8%"}, {"smiles": "COc1ccc(OCC(=O)Nc2nnc(-c3ccco3)s2)cc1", "inhibition": "-10.9%"}, {"smiles": "CC(=O)C1=C(O)C(=O)N(c2ccc(Br)cc2)C1c1ccc([N+](=O)[O-])cc1", "note": "(centres undefined)", "inhibition": "46.5% (active)"}, {"smiles": "O=C(c1cccc(-n2cccc2)c1)N1CCN(S(=O)(=O)c2ccc(F)cc2)CC1", "inhibition": "-4.73%"}, {"smiles": "Fc1ccc(-c2ccc(-c3nn4c(-c5ccco5)nnc4s3)o2)cc1", "inhibition": "12%"}, {"smiles": "COc1cc(C2C(C(=O)c3ccco3)=C(O)C(=O)N2c2cc(C)on2)ccc1OCc1ccccc1", "note": "(centres undefined)", "inhibition": "110% (active)"}, {"smiles": "Cc1ccc(C(CC(=O)O)Nc2nc(N3CCCCC3)nc(N3CCCCC3)n2)cc1", "note": "(centres undefined)", "inhibition": "79% (active)"}, {"smiles": "COc1ccc(/C=C2\\SC(=S)N(CCC(=O)Nc3cccc(C(=O)O)c3)C2=O)cc1OC", "inhibition": "52.9% (active)"}, {"smiles": "COc1ccc(/C=C/C(=O)c2cc(Br)ccc(=O)c2O)cc1", "inhibition": "82.1% (active)"}, {"smiles": "Cc1cccc(NC(=O)c2sc3nc4c(c(-c5ccco5)c3c2N)CCC4)c1", "inhibition": "-20.1%"}, {"smiles": "COc1cccc(CNC(=O)c2nnn(CC(=O)Nc3cc(Cl)ccc3C)c2N)c1", "inhibition": "3.98%"}, {"smiles": "O=[N+]([O-])c1cc(Cl)cc(/C=N/NC(=S)Nc2cc(S(=O)(=O)N3CCOCC3)ccc2Cl)c1O", "inhibition": "94.9% (active)"}, {"smiles": "CC1=NN(c2ccc(Cl)c(C(=O)O)c2)C(=O)/C1=C/c1ccc(-c2ccccc2[N+](=O)[O-])o1", "inhibition": "73.3% (active)"}, {"smiles": "COc1ccc(NC(=O)CSc2ccc(-c3ccco3)nn2)c(OC)c1", "inhibition": "-10.9%"}, {"smiles": "CCOC(=O)c1ccccc1N1C(=O)C2Sc3[nH]c(=O)sc3C(/C=C/c3ccccc3)C2C1=O", "note": "(centres undefined)", "inhibition": "44.1% (active)"}, {"smiles": "CCOc1ccc(C2C3=C(CCCC3=O)N(CC(=O)O)C3=C2C(=O)CCC3)cc1", "inhibition": "-13.6%"}, {"smiles": "O=C1NN(c2ccccc2)C(=O)/C1=C/c1ccc(-c2cccc(C(=O)O)c2)o1", "inhibition": "54.1% (active)"}, {"smiles": "COc1ccc(C)cc1-n1nnnc1SCC(=O)c1cc(C)n(Cc2ccco2)c1C", "inhibition": "6.51%"}, {"smiles": "O=c1nc2s/c(=C\\c3ccco3)c(=O)n2nc1Cc1ccccc1", "inhibition": "-17.8%"}, {"smiles": "CCOC(=O)c1nnn(-c2nc(OC)nc(N(C)C)n2)c1-c1ccccc1", "inhibition": "-9.79%"}]}]}
